Screening data as filed in PubChem BioAssay.
Lmaj promast = Leishmania major promastigote growth inhibition, primary screen; Leishmania major promastigotes, resazurin fluorescence viability; inhibition, % at 10 µM; 9% of 200,000 active; in the data active means inhibition above about 50%;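 further: promastigotes grown with compound for 44 hours at 28 °C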
T cruzi inh = inhibitors of intracellular T. cruzi growth, primary screen, luminescence, NIH3T3 host cells; 1.4% of 300,000 active; inhibition, % (test concentration not listed); T. cruzi beta-gal in NIH3T3, 90 h;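 active means mean inhibition across valid replicates above about 55%, limit read from the data; inconclusive means mean below that limit but half or more replicates reach it; inactive means mean below it, under half of replicates reach it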;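 further: signal also drops with host cell toxicity which is not excluded here; higher percent means less beta-gal luminescence so fewer parasites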
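compound dosing = single 50 nL compound addition per well in DMSO | material = NIH/3T3 host cells with β-galactosidase reporter T. cruzi | input = 5,000 host fibroblasts per well | timing = ≥90 h infection period, 3 h prior cell attachment | read-out basis = percent inhibition of parasite-derived β-gal signal | detection = GalScreen β-gal luminescence, detergent lysis, 60 min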
NALP1 inh = NALP1 inflammasome inhibitors in reconstituted yeast, colorimetric, S. cerevisiae, triplicate retest; inhibition, % at 10 µM; S. cerevisiae NALP1/ASC/caspase-1 growth, X-gal OD620, 72 h; 0.61% of 280,000 active; in the data active means inhibition mostly above about 24%, no sharp cut-off; inactive means mostly below about 32%
PolyA inh = polyadenylation inhibitors in yeast reporter cells, primary screen, luminescence, S. cerevisiae; AID 1875, 2009; S. cerevisiae SKY197-pL101 polyadenylation reporter, beta-gal luminescence; efflux-impaired pdr1/pdr3 knockout yeast; score 100 = 6 SD above DMSO; activity score, % at 12 µM; 0.02% of 300,000 active;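 active means lowest replicate activity score at least 50, where 100 means six control SD above control mean; inconclusive means lowest score under 50 but half or more replicates reach 50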;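 further: yeast exposed to compound for 9 h at 30 °C; higher score means more reporter readthrough which indicates perturbed polyadenylation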
Calb FLC = C. albicans growth inhibition with fluconazole, primary screen, CaCi-2 strain, Alamar Blue fluorescence; growth inhibition, % (no concentration beside the values); C. albicans CaCi-2 + fluconazole, 48 h; 0.57% of 300,000 active; AID 1979, 2009;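 active means growth inhibition above about 58% in most replicates, limit read from the data, passing the limit was not always enough; inconclusive means exactly half the replicates above a set limit; inactive means most replicates below a set limit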;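 further: all wells also contain fluconazole at 8 µg/ml as a sub-toxic cotreatment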
NALP3 yeast inh = NALP3 inflammasome inhibitors in reconstituted yeast, primary screen, luminescence, uHTS. Yeast reconstituted NLRP3/ASC/caspase-1, beta-gal luminescence, 24 h. inhibition, % at 10 µM. 0.39% of 330,000 active. AID 2825, 2010;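 active means inhibition of 50% or more; inactive means inhibition below 50%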
Each line names hits and unclear results; the compound was inactive in the other large screens. This is one part of a sample in which hits are shown more often than they occur.

COc1cc(CNC(C)(C)CO)ccc1OCC(=O)Nc1ccc(Br)cc1	Lmaj promast 101, Calb FLC inconclusive
CCN(CC)C(=O)CSc1nc2c(sc(=S)n2-c2ccc(C)cc2C)c(=O)[nH]1	none (no result: Lmaj promast)
CC(Nc1ccccc1)c1cc(Cl)ccc1O (configuration not stated)	Lmaj promast 96.0 (no result: T cruzi inh, PolyA inh, Calb FLC)
OC1(c2ccc3c(c2)OCO3)CCN(Cc2ccccn2)CC1	NALP1 inh 30
CCCCCCCN(C(=O)CCl)c1cccc(C)c1	none
O=C(Nc1ccc(OCc2ccccc2)cc1)c1cccnc1	none
O=[N+]([O-])c1ccccc1OCC(O)CN1CCN(CC(O)COc2ccccc2[N+](=O)[O-])CC1 (configuration not stated)	none (no result: Lmaj promast)
COc1ccc(NC(=O)C2CCCN(S(=O)(=O)c3ccc4c(c3)CCCN4C(C)=O)C2)cc1Cl (configuration not stated)	none (no result: Lmaj promast)
COc1ccc(NC(=O)c2c(N)no[n+]2[O-])c(OC)c1	none
Cc1ccc(C(=O)C2CCN(C(=S)NCCCOC(C)C)CC2)cc1	none (no result: Lmaj promast)
COc1cccc(/C=N/NC(=O)C(=O)N2CCCC2)c1OC	none
CCOC(=O)c1ccc(Oc2c(C)oc3cc(OS(C)(=O)=O)ccc3c2=O)cc1	Lmaj promast 53
COc1ccc(C)cc1S(=O)(=O)NC1CC1	none (no result: Lmaj promast)
CCOc1ncccc1C(=O)OCC(=O)Nc1ccc2c(c1)OCCO2	none (no result: Lmaj promast, T cruzi inh, NALP1 inh, PolyA inh, Calb FLC)
Cc1nc(SCC(=O)Nc2nnc(C(C)C)s2)n[nH]1	none (no result: Lmaj promast)
COc1cnc(-c2ccccn2)nc1Oc1ccc(F)cc1F	none
CCC/C(=N/NC(=O)c1ccccc1Cl)c1ccccc1	Lmaj promast 95.1
O=c1c2c3nc4ccccc4nc3n(-c3ccc4c(c3)OCCO4)c2ncn1CC1CCCO1 (configuration not stated)	none (no result: Lmaj promast, T cruzi inh, PolyA inh, Calb FLC, NALP3 yeast inh)
O=C(CC1SC(=O)NC1=O)Nc1ccc(Cl)cc1 (configuration not stated)	none
CCN(CC(=O)NC1CCS(=O)(=O)C1)S(=O)(=O)c1ccc(C)c(C)c1 (configuration not stated)	Lmaj promast 55
CCOc1ccccc1C1C(C#N)=C(SCC(=O)OC)NC(=O)C1C(=O)OC (configuration not stated)	none
Cc1ccc(N2CCN(c3ccc(C)cc3)C2c2ccncc2)cc1	Lmaj promast 92
CNC[C@@H](Cc1ccccc1)NC[C@@H](CC1CCCCC1)NCCCc1ccccc1	Calb FLC 79 (no result: Lmaj promast)
COc1ccc(CN2C3CCCC2CC(NC(=O)Nc2ccccc2C)C3)cc1 (configuration not stated)	Lmaj promast 85
Cc1ccc(C(=O)N/C(=C/c2ccc(-c3cccc([N+](=O)[O-])c3)o2)C(=O)NC(C)C)cc1	none
CCc1ccc(NC(=O)c2ccc3nc(N)sc3c2)cc1	NALP1 inh 40, Calb FLC inconclusive
O=C(NNc1ccc([N+](=O)[O-])cc1)c1ccccc1Cl	Calb FLC 92
CCn1c(N2CCN(S(=O)(=O)c3ccc(OC)cc3)CC2)nc2ccccc21	none (no result: Lmaj promast)
COc1cccc(C2C=C(c3ccc(Br)s3)Nc3ncnn32)c1OC (configuration not stated)	none
CCC1(C)CC2(CCCN(CCC(=O)c3ccccc3)C2)CCO1 (configuration not stated)	Lmaj promast 69
Cc1ccc(S(=O)(=O)N(C)c2c(C)ccc(S(N)(=O)=O)c2C)cc1	none (no result: T cruzi inh)
Cc1ccccc1OCCCCCn1ccnc1	Lmaj promast 100.3, T cruzi inh 66.7
Cc1ncc(CO)c(/C=N/NC(=O)c2cc(Br)ccc2O)c1O	Calb FLC inconclusive
Cn1c(=O)c2c(nc(Sc3n[nH]c(N)n3)n2Cc2ccccc2Cl)n(C)c1=O	none
COc1ccc(NC(=O)c2cc([N+](=O)[O-])ccc2O)cc1	Calb FLC 83
O=C(/C=C/c1ccncc1)c1cc(Cl)ccc1O	T cruzi inh 66 (no result: Lmaj promast)
O=C(C1=C[C@@H](c2ccc(Br)cc2)C[C@@H](OCCCCO)O1)N1CCN(Cc2ccc3c(c2)OCO3)CC1	none
CCCCCCCOc1ccc(C2CC(=O)N(C)C2=O)cc1 (configuration not stated)	none (no result: Lmaj promast)
CCOC(=O)Cc1csc(NC(=O)c2cc3c(s2)CCCC3)n1	Lmaj promast 91.2
COc1ccc(-c2cn3cccnc3n2)cc1NS(=O)(=O)c1ccccc1	none
Cc1ccc(C(=O)c2cnc3ccccc3c2-c2ccccc2)cc1	Lmaj promast 57
Cc1c(Cl)cccc1NC(=O)c1cccc(OC(F)F)c1	Lmaj promast 99.3
CCN1CCN(c2ccc(NC(=O)CCc3c(C)nc4c(-c5ccc(F)cc5)c(C)nn4c3C)cc2)CC1	Lmaj promast 99, T cruzi inh 64, Calb FLC inconclusive
COc1ccc(S(=O)(=O)N2CCCCC2)cc1NC(=O)c1ccc([N+](=O)[O-])o1	Lmaj promast 90, T cruzi inh 55
COc1ccc(NC(=O)c2cc3c(CO)cnc(C)c3oc2=Nc2cccc(F)c2)c(OC)c1	none (no result: Lmaj promast)
COc1cc2c(cc1OC)C(C)N(S(=O)(=O)c1cn(C)cn1)CC2 (configuration not stated)	none (no result: Lmaj promast, T cruzi inh)
COCCNC(=O)/C(C#N)=C/C(C)=C/c1ccccc1	Lmaj promast 74
O=C1C2=C(Nc3ccccc3SC2c2ccco2)c2ccccc21 (configuration not stated)	Lmaj promast 99
Cc1ccc(C)c(S(=O)(=O)N(C(=O)c2ccncc2)c2ccc(OC(=O)c3ccncc3)cc2)c1	none
CN1CCN(C(=S)NCCc2ccccc2)CC1	none
O=C1/C(=C/c2cccnc2)SC(=S)N1c1ccc(F)cc1	none
CCn1c(C2CCN(S(=O)(=O)c3ccc(OC)cc3)CC2)n[nH]c1=S	none
CCCCC(=O)NC(c1cccc([N+](=O)[O-])c1)c1c(OC(C)=O)ccc2ccccc12 (configuration not stated)	Lmaj promast 89
CCOC(=O)c1cnc(-n2nc(C)cc2C)nc1NNc1nc(C)cc(C)n1	none (no result: Lmaj promast)
O=C(CSc1nnnn1-c1cccc2ccccc12)Nc1ccc(N2CCOCC2)c(Cl)c1	T cruzi inh 73
CCCOc1nc2c(c(=O)n(C)c(=O)n2C)n1Cc1cccc2ccccc12	Lmaj promast 65.0
COc1ccc(/C=N/NC(=O)c2ccccc2F)cc1CN1CCN(c2ccc(F)cc2)CC1	Lmaj promast 67 (no result: T cruzi inh, PolyA inh, Calb FLC, NALP3 yeast inh)
Cc1ccc(-c2cc(C(=O)NCc3ccc4c(c3)OCO4)[nH]n2)c(O)c1C	Lmaj promast 54, T cruzi inh inconclusive
FC(F)(F)c1cccc(NC(=S)N(CCCN2CCCC2)Cc2cccn2Cc2ccc(Cl)cc2)c1	Lmaj promast 100.5, T cruzi inh 71.0
CS(=O)(=O)N1CCN(c2ccccc2NC(=O)C(c2ccccc2)c2ccccc2)CC1	NALP1 inh 43
CCn1nnnc1SCC(=O)Nc1nnc(C(C)C)s1	none
COc1ccc(CN2C3CCCC2CC(NC(=O)Nc2cccc(C)c2)C3)cc1 (configuration not stated)	Lmaj promast 90
